Assay results pooled from the literature.
Target: Activin receptor type-1B (ACVR1B, Homo sapiens, UniProt P36896)
Residues used in one study (P36896 24-505): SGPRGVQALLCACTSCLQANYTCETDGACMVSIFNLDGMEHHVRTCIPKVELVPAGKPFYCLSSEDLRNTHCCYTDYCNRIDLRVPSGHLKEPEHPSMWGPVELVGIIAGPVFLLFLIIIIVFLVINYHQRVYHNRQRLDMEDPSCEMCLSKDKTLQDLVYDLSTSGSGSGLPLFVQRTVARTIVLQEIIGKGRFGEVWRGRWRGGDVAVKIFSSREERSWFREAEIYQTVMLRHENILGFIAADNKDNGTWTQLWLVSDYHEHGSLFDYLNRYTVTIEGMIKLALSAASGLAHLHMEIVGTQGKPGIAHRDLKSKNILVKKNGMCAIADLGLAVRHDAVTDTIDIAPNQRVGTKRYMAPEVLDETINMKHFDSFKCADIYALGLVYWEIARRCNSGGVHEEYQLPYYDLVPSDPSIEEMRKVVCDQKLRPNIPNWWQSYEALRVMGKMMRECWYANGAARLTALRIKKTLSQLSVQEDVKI

| Compound | assay | conditions | measurement | value |
| --- | --- | --- | --- | --- |
| O=C(Nc1ccc(Oc2ccc(F)cc2)cc1)N1CCc2ncccc2[C@H]1c1ccc(F)cc1 | cell-free assay, competition with immobilised ligand | 1 µM | remaining binding | 94% |
| Cn1c2c(c3ccc(Cl)c(Cl)c31)C(C#N)C(C)(C)NC2=O (stereo not shown) | thermal stability, DSF | 10 µM | ΔTm | 2.9 °C |
| CS(=O)(=O)Nc1cccc(-c2csc(NC(=O)CSc3nc4nccnc4c(=O)n3CCc3ccccc3)n2)c1 | enzyme activity, inhibitor | 10 µM | inhibition | 2% |
| Cn1c2c(c3ccc(Cl)c(Cl)c31)C(C#N)C1(CCOCC1)NC2=O (stereo not shown) | thermal stability, DSF | 10 µM | ΔTm | 0.2 °C |
| CN1CCN(c2cnc3c(C4CCN(C(=O)c5ccc(OC(F)(F)F)cc5N)CC4)ncnc3c2)CC1 | cell-free assay, competition with immobilised ligand | 1 µM | remaining binding | 79% |
| Clc1ccc(Nc2nnc(Cc3ccncc3)c3ccccc23)cc1 | cell-free assay | 0.5 µM | remaining signal | 108% |
| COc1cc2ncnc(Nc3ccc(Oc4ccccc4)cc3C)c2cc1OC | enzyme activity, inhibitor | 1 µM | inhibition | -2% |
| CSc1cccnc1N1CCN(Cc2nc3ccccc3[nH]2)CC1 | cell-free assay, competition with immobilised ligand | 1 µM | remaining binding | 100% |
| CNC(=O)c1cc(Oc2ccc(NC(=O)Nc3ccc(Cl)c(C(F)(F)F)c3)cc2)ccn1 | cell-free assay, inhibitor | 0.3 µM | inhibition | -6% |
| CCN(CC)CCNC(=O)c1c(C)[nH]c(/C=C2\C(=O)Nc3ccc(F)cc32)c1C | cell-free assay | 0.5 µM | remaining signal | 101% |
| CNCc1ccccc1-c1csc([C@H](C)Nc2nc(C)nc3cc(OC)c(OC)cc23)c1 | cell-free assay, competition with immobilised ligand | 1 µM | remaining binding | 100% |
| Cc1sc(C(=O)NC2COC2)cc1-n1cc(NC(=O)Nc2c(F)cccc2Cl)cn1 | enzyme activity, inhibitor | 10 µM | remaining activity | 78.5% |
| Cn1c2c(Cl)c(Cl)ccc2c2cc(N)[nH]c(=O)c21 | thermal stability, DSF | 10 µM | ΔTm | 3.9 °C |
| c1ccc(N2CCN(Cc3nc4ccccc4[nH]3)CC2)nc1 | cell-free assay, competition with immobilised ligand | 1 µM | remaining binding | 85% |
| Cc1cc(NC(=O)c2cccc3cc(-c4cccc5[nH]nc(N)c45)ccc23)ccc1F | enzyme activity, inhibitor | 0.1 µM | activity vs control | 103% |
| CS(=O)(=O)c1cc(C2(NC(=O)c3cncc4c3cnn4-c3ccc(F)cc3)CC2)ccn1 | cell-free assay, competition with immobilised ligand | 1 µM | remaining binding | 100% |
| CN(C)C1CCN(CC#Cc2nn(C3CCCC3)c3nc(NCc4ccccc4)ncc23)C1 (stereo not shown) | enzyme activity, inhibitor, FRET | 0.1 µM | inhibition | 0% |
| CC(C)(C)c1nc(-c2cccc(NS(=O)(=O)c3c(F)cccc3F)c2F)c(-c2ccnc(N)n2)s1 | enzyme activity, inhibitor, radiometric | 1 µM | remaining activity | 22% |
| COc1cc(-c2cc(-c3ccc(N4CCNCC4)cc3)cnc2C)cc(OC)c1OC | enzyme activity, inhibitor | 1 µM | inhibition | 36% |
